For data set [1], the system named is Mus musculus. Description: Inhibition of spontaneous motor activity in mice, by administering perorally at a dose of 100 mg/kg. The format is functional. The following applies: route oral. The method in brief: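 Mice fasted overnight, then dosed orally with compound (weighed as base) suspended in arabic gum, 10 mL/kg, with vehicle controls; 1 h pretreatment for screening tests, 1 or 5 h for others. Groups of five; locomotor activity counted 10 min in photocell activity cage, at least two groups per dose. ED50 = dose giving 50% inhibition versus controls, by probit analysis.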

In data set [2] the test system is Rattus norvegicus. Description: Antagonistic activity against apomorphine-induced stereotypy in rats, by administering perorally at a dose of 100 mg/kg. Type of data set: functional. The following applies: route oral. In outline:
(§1)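 Male rats fasted overnight and given oral doses in arabic gum suspension (10 mL/kg) 1 h, or 1 and 5 h, before challenge. Apomorphine 3 mg/kg iv, with stereotypy observed 20 min later. ED50 is the dose inhibiting stereotypy in 50% of rats, per Janssen's method. Parenthetical entries give the maximal dose and percent activity.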

Data set [3] in a line: Lethal dose in mice (LD50) following i.p. dosing. Type of data set: toxicity, organism-based. The settings on record: mouse, in vivo, ip. In outline: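 Acute toxicity tested in mice by the intraperitoneal route. LD50 is the dose killing 50% of treated mice, computed by Finney probit analysis; values are approximate.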
Data set [4] has as its system Rattus norvegicus. Description: Activity to evoke catalepsy in rats, by administering perorally at a dose of 100 mg/kg. Type of data set: functional. The following applies: route oral, read-out: Inhibition. The method in brief:
(§2)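 Rats fasted overnight and given oral doses in arabic gum suspension (10 mL/kg), 1 h before screening or 1 and 5 h before profile testing. Forelegs placed on a horizontal bar 7 cm high, three times at 5-min intervals. Immobility of at least 15 s counts as catalepsy. ED50 is the dose giving catalepsy in 50% of rats, by probit analysis. Parenthetical entries give the maximal dose and percent activity.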

Data set [5] deals with Mus musculus. In words: Antagonistic activity against amphetamine-induced Hypermobility in mice, by administering perorally at a dose of 100 mg/kg. Type of data set: functional. The settings on record: route oral. The method in brief: (§3)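 Male mice in groups of five, fasted overnight, given oral drug in arabic gum suspension (10 mL/kg) 1 or 5 h ahead. Amphetamine 4 mg/kg ip given 30 min after drug. Ten minutes later locomotion is recorded for 15 min in a photocell actophotometer. ED50 is 50% reduction versus control hypermotility, by probit analysis. Parenthetical entries give the maximal dose and percent activity.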

The test system of data set [6] is Mus musculus. Description: Inhibition of spontaneous motor activity in mice, by administering perorally. The format is functional. The following applies: po. The method in brief: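 Mice in groups of five were dosed orally with gum arabic suspensions at 10 mL/kg after an overnight fast, with a vehicle control group. Locomotion was counted for 10 min in a photocell activity cage, in at least two groups per dose. ED50, by probit analysis, is the dose giving 50% inhibition against controls.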

Data set [7] deals with Mus musculus. In words: Inhibition of amphetamine-induced hypermobility in mice following p.o. administration. Type of data set: functional. The following applies: po. In outline: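 Compounds were given orally to male mice (gum arabic suspension, 10 mL/kg, fasted) in groups of five. Amphetamine 4 mg/kg ip followed 30 min later. After another 10 min, motility was recorded for 15 min with a photocell actophotometer. ED50, by probit analysis, is the dose giving 50% reduction against controls.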

In data set [8] the test system is Rattus norvegicus. Description: Antagonistic activity against apomorphine-induced stereotypy in rats, by administering perorally. The format is functional. The settings on record: po. In outline: as §1
Data set [9] relates to Rattus norvegicus. Description: Activity to evoke catalepsy in rats, by administering perorally at a dose of 200 mg/kg. The format is functional. The settings on record: route oral. In outline: as §2
Data set [10] has as its system Rattus norvegicus. In words: Activity to evoke catalepsy in rats, by administering perorally at a dose of 150 mg/kg. The format is functional. The settings on record: route oral. In outline: as §2
The test system of data set [11] is Rattus norvegicus. In words: Antagonistic activity against apomorphine-induced stereotypy in rats, by administering perorally at a dose of 150 mg/kg. The following applies: route oral. Type of data set: functional. In outline: as §1
Data set [12] has as its system Rattus norvegicus. Description: Antagonistic activity against apomorphine-induced stereotypy in rats, by administering perorally at a dose of 50 mg/kg. Type of data set: functional. The following applies: route oral. In outline: as §1
Data set [13] relates to Rattus norvegicus. In words: Activity to evoke catalepsy in rats, by administering perorally at a dose of 50 mg/kg. Type of data set: functional. The following applies: route oral. The method in brief: as §2
Data set [14] has as its system Rattus norvegicus. Description: Activity to evoke catalepsy in rats, by administering perorally. Type of data set: functional. The settings on record: po. The method in brief: as §2
Data set [15] deals with Rattus norvegicus. Description: Activity to evoke catalepsy in rats, by administering perorally at a dose of 70 mg/kg. The settings on record: route oral. The format is functional. The method in brief:
as §2

The subject of data set [16] is Rattus norvegicus. In words: Activity to evoke catalepsy in rats, by administering perorally at a dose of 40 mg/kg. Type of data set: functional. The settings on record: route oral. In outline: as §2
The test system of data set [17] is Rattus norvegicus. Description: Antagonistic activity against apomorphine-induced stereotypy in rats, by administering perorally at a dose of 40 mg/kg. Type of data set: functional. The settings on record: route oral. In outline:
as §1

Data set [18] deals with Mus musculus. Description: Antagonistic activity against amphetamine-induced Hypermobility in mice, by administering perorally at a dose of 10 mg/kg. The settings on record: route oral. The format is functional. In outline:
as §3

By inhibition in vivo is commonly meant how much of the control response was suppressed. A high value points to a strong effect. The LD50 is the dose at which mortality reaches 50%. A high value points to a less toxic substance. Broadly, the ED50 is the dose that gives a 50% effect, or the effect in half of the subjects. A higher ED50 goes with weaker potency.

Bounds are passed on as bounds.

Turning to `Oc1nc(-c2ccc(F)cc2)c(CCN2CCN(c3cc(Cl)c(Cl)c(Cl)c3)CC2)o1`, the inhibition in vivo at 100 mg/kg in [1], in [2] and in data set [5] was 0% in each case. This compound returned an LD50 in data set [3] greater than 1000 mg/kg. The percent of rats showing catalepsy at 100 mg/kg in [4] was found to be 0%.
Regarding `Oc1nc(-c2ccc(F)cc2)c(CCN2CCN(c3ccc(Cl)cc3)CC2)o1`, the inhibition in vivo at 100 mg/kg in data set [2] and in data set [5] was 0% each time. The same compound gave a median effective dose (ED50) in [6] of 200 mg/kg. Also, the LD50 in data set [3] is greater than 1000 mg/kg. In data set [4], the percent of rats showing catalepsy at 100 mg/kg was 0%.
Compound `Oc1nc(-c2ccc(F)cc2)c(CCN2CCN(c3ccccc3Cl)CC2)o1` came in with an inhibition in vivo at 100 mg/kg in [2] of 0%. In addition, the results for the ED50 in [7] and in [6] were 15 mg/kg and 14.2 mg/kg, respectively. This compound also yielded an LD50 in data set [3] greater than 1000 mg/kg. Besides, the percent of rats showing catalepsy at 100 mg/kg in [4] was determined as 30%.
For `COc1ccc(N2CCN(CCc3oc(O)nc3-c3ccc(F)cc3)CC2)cc1`, the inhibition in vivo at 100 mg/kg stood at 33% in data set [1], 0% in data set [2] and 0% in data set [5]. Besides, the LD50 in data set [3] was greater than 1000 mg/kg. Moreover, the percent of rats showing catalepsy at 100 mg/kg in data set [4] was 0%.
Turning to `O=c1oc(CCN2CCN(c3ccccc3)CC2)c(-c2ccc(F)cc2)n1Cc1ccccc1`, the results for the ED50 in data set [8] and in data set [6] were 200 mg/kg and 51 mg/kg, respectively. In [3], this compound came in with a 50% lethal dose (LD50) of 1000 mg/kg. Testing at 200 mg/kg in data set [9] gave an inhibition in vivo of 0%. The inhibition in vivo at 100 mg/kg in [5] is 40%.
In the case of `CCCCn1c(-c2ccc(F)cc2)c(CCN2CCN(c3ccccc3)CC2)oc1=O`, the ED50 in data set [7] amounted to 15.4 mg/kg; in data set [6], 16 mg/kg. Moreover, the inhibition in vivo at 150 mg/kg amounted to 0% in data set [10] and 40% in data set [11]. In addition, the LD50 in [3] amounted to 750 mg/kg.
As for `Cc1cccc(N2CCN(CCc3oc(O)nc3-c3ccc(F)cc3)CC2)c1`, the ED50 was found to be 7.3 mg/kg in data set [7] and 13.4 mg/kg in [6]. In addition, the inhibition in vivo at 50 mg/kg in data set [12] and in data set [13] was 0% throughout. This compound registered an LD50 in data set [3] greater than 1000 mg/kg.
For `Oc1nc(-c2ccc(F)cc2)c(CCN2CCN(c3cccc(Cl)c3)CC2)o1`, the 50% effective dose (ED50) in data set [8] was determined as 80 mg/kg; in data set [7], 54.1 mg/kg; in data set [6] it was 58.5 mg/kg. The same compound displayed an LD50 in data set [3] greater than 1000 mg/kg. Besides, the percent of rats showing catalepsy at 100 mg/kg in data set [4] turned out to be 0%.
In the case of `Oc1nc(-c2ccc(F)cc2)c(CCN2CCN(c3ccccc3)CC2)o1`, the ED50 in data set [8] came to 47.5 mg/kg; in data set [7] it was 5.4 mg/kg; in data set [6] it was 3.6 mg/kg; in [14], 87 mg/kg. Besides, in [3], the LD50 is greater than 2000 mg/kg.
Regarding `Cc1ccc(-c2nc(O)oc2CCN2CCN(c3ccccc3)CC2)cc1`, in data set [2], the inhibition in vivo at 100 mg/kg turned out to be 0%. Besides, the 50% effective dose (ED50) in [7] was found to be 2 mg/kg; in data set [6], 6.4 mg/kg. The compound also displayed an LD50 in data set [3] of 400 mg/kg. Further, the percent of rats showing catalepsy at 100 mg/kg in data set [4] was found to be 0%.
In the case of `CCN(CC)CCn1c(-c2ccc(F)cc2)c(CCN2CCN(c3ccccc3)CC2)oc1=O`, the ED50 in data set [8] came to 35 mg/kg; in data set [6], 60 mg/kg. Further, the inhibition in vivo at 70 mg/kg in data set [15] came out at 0%. In data set [3], this compound had an LD50 of 350 mg/kg.
With `Oc1nc(-c2ccc(F)cc2)c(CCCN2CCN(c3ccccc3)CC2)o1`, the ED50 in data set [6] came out at 8 mg/kg. In addition, the inhibition in vivo at 40 mg/kg in data set [16] and in data set [17] was 0% in each case. Also, in [3], the LD50 came to 170 mg/kg. Besides, at 10 mg/kg the inhibition in vivo in data set [18] was 69%.
As for `CNC(=O)n1c(-c2ccc(F)cc2)c(CCN2CCN(c3ccccc3)CC2)oc1=O`, the ED50 in data set [7] is 9.9 mg/kg; in data set [6] it was 16.5 mg/kg. In data set [3], this compound had an LD50 of 750 mg/kg. Besides, the percent of rats showing catalepsy at 100 mg/kg in [4] was determined as 0%.

The values above are taken from ChEMBL document CHEMBL1124344, “5-Piperazinylalkyl-2(3H)-oxazolones with neuroleptic activity” (J Med Chem, 1989).
